Source: article PMC10073089 (European Journal of Medicinal Chemistry, 2023)

What was measured:
[1] = Pharmacokinetic study in ICR; type: in vivo, mice; conditions: for improvement in plasma exposure (AUClast) compared to niclosamide: ICR (CD-1) mice, oral 30 mg/kg; for conversion of prodrug to parent compound 21: mice plasma after single-dose administration
Summary of the method: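 Mice (N = 3 per group) fasted 12 h before dosing. Test compound given in DMSO/0.5% HMPC (5/95, v/v), 30 mg/kg orally or 2.5 mg/kg intravenously. Femoral-vein blood taken at 0.25, 0.5, 1, 2, 4, 8 and 24 h. […] analysed by LC-MS/MS for prodrug and parent. Mole correction applied for prodrug dosing; AUClast derived.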

[2] = Metabolic stability in mouse liver microsomes; type: in vitro ADME; conditions: pH 7.4
Summary of the method: (§1)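 Microsomes at 0.33 mg/mL final in 0.1 M Tris pH 7.4 with 5 mM MgCl2, 0.01% DMSO and 0.005% BSA. Test compound at 1 μM final. Preincubated 10 min at 37 °C, then started with NADPH (1 mM final). Aliquots taken at 0, 7, 17, 30 and 60 min and quenched with cold methanol. After centrifugation, parent compound quantified by LC-MS/MS; half-life reported in min.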

[3] = Metabolic stability in human liver microsomes; type: in vitro ADME; conditions: pH 7.4
Summary of the method: as §1

Sub-acute toxicity study = type: in vivo, ICR mice
Summary of the method: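 Male mice of 18–20 g in four groups of ten: one control group and three oral groups at 50, 100 and 200 mg/kg, dosed once daily for ten days. Body weight, food intake and behaviour checked daily. Animals fasted before dissection. Heart, liver, spleen, lung, kidney and administration site collected for organ weight and histology.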

SKP2 = assay: Western blot assay, SKP2 level in Vero-E6 cells; type: cell-based; conditions: 16 h
BECN1 = assay: Western blot assay, BECN1; type: cell-based; conditions: Vero-E6 cells

SMILES: O=C(Nc1ccc(C(F)(F)F)cc1)c1cc(Cl)c(F)cc1O [Compound 19, 5-Chloro-4-fluoro-2-hydroxy-N-(4-(trifluoromethyl)phenyl)benzamide]
- improvement in plasma exposure (AUClast) compared to niclosamide [1]: 3.19 fold

SMILES: O=C(Nc1ccc(OC(F)(F)F)cc1)c1cc(Cl)c(F)cc1O [Compound 21, 5-Chloro-4-fluoro-2-hydroxy-N-(4-(trifluoromethoxy)phenyl)benzamide]
- improvement in plasma exposure (AUClast) compared to niclosamide [1]: 10.84 fold
- half-life at 1 µM [2]: 22.6 min
- half-life at 1 µM [3]: 120 min
- tolerability (Sub-acute toxicity study; ICR mice, oral dosage up to 200 mg/kg, ten days): well tolerated
- changes in body weight, organ weight, or tissue histology (Sub-acute toxicity study; male ICR mice, 50, 100, 200 mg/kg once a day for ten days): No significant changes
- mortality (Sub-acute toxicity study; male ICR mice, 50, 100, 200 mg/kg once a day, 10 days observation): No mortality
- level of SKP2 (SKP2): reduced
- levels of BECN1 (BECN1; 3 μM and 1 μM): slightly increased
- levels of BECN1 (BECN1; 10 μM, vs control group): higher than the control group

SMILES: CC(C)C(=O)Oc1cc(F)c(Cl)cc1C(=O)Nc1ccc(OC(F)(F)F)cc1 [Compound 24, 4-Chloro-5-fluoro-2-((4-(trifluoromethoxy)phenyl)carbamoyl)phenyl isobutyrate]
- conversion of prodrug to parent compound 21 [1]: rapidly hydrolyze to compound 21

SMILES: CC(=O)Oc1cc(F)c(Cl)cc1C(=O)Nc1ccc(OC(F)(F)F)cc1 [Compound 25, 4-Chloro-5-fluoro-2-((4-(trifluoromethoxy)phenyl)carbamoyl)phenyl acetate]
- conversion of prodrug to parent compound 21 [1]: rapidly hydrolyze to compound 21

SMILES: C[C@H](N)C(=O)Oc1cc(F)c(Cl)cc1C(=O)Nc1ccc(OC(F)(F)F)cc1.Cl [Compound 26, 4-Chloro-5-fluoro-2-((4-(trifluoromethoxy)phenyl)carbamoyl)phenyll-alaninate monohydrochloride]
- conversion of prodrug to parent compound 21 [1]: barely transforms to parent compound 21

SMILES: O=C(Nc1ccc([N+](=O)[O-])cc1Cl)c1cc(Cl)ccc1O [NIC, niclosamide, reference compound]
- half-life at 1 µM [2]: 5.86 min
- half-life at 1 µM [3]: 13.3 min
- level of SKP2 (SKP2): reduced
- levels of BECN1 (BECN1; 10 μM, vs control group): higher than the control group
